Tested on: MS2 coat protein
Test: apparent Kd, MS2 coat protein; higher = weaker binding; RNA-MaP array; FMN 200 µM where present
Procedure, shortened: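 Stalled E. coli RNA polymerase produced the designs on Illumina sequencing-chip clusters. SNAP-549-labelled MS2 coat protein was added from 0.7 or 1.5 nM, doubling to 3 µM, without and then with constant ligand, in 100 mM Tris-HCl pH 7.5, 80 mM KCl, 4 mM MgCl2, BSA, DTT, yeast tRNA and Tween-20. The apparent Kd is the median of filtered per-cluster fits of green signal normalised to red-channel RNA signal and control-cluster median Fmax.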

[1] = designed as: OFF switch for flavin mononucleotide, no ligand
[2] = ligand present: flavin mononucleotide, designed as: OFF switch for flavin mononucleotide
[3] = designed as: ON switch for flavin mononucleotide, no ligand
[4] = ligand present: flavin mononucleotide, designed as: ON switch for flavin mononucleotide

Row | Sequence | apparent Kd [1] [nM] | apparent Kd [2] [nM] | apparent Kd [3] [nM] | apparent Kd [4] [nM]
1 | UGAUAGGACAGAGGAUAUACGUGCUGGAGAUACUAGCAAAGUAUCUCGACAUGAGGAUCACCCAUGUAGAAGGCUGUCCUAUCU | 25.2 | 89.4 |  | 
2 | UGAUCACAUGAGGAUCACCCAUGUCAGGAUAUCUACAUUGAAGCUGCGGCUUCAAUGUAGAGAAGGGAUAUAAU | 99 | 229 |  | 
3 | UGAUCGAGAGAUCUUAGAUUCUGGUAGGAUAUACAUAUAGUAAUAUAGACAUGAGGAUCACCCAUGUAGAAGGACUAGAGUCUA | 6.9 | 8.65 |  | 
4 | UGAUCGAGAGAUCUUAGAUUCUGGUAGGAUAUGCAACAGUUGCGCUUUACAUGAGGAUCACCCAUGUAGAAGGACUAGAGUCUA | 5.86 | 6.1 |  | 
5 | UGAUCUUACAUGAGGAUCACCCAUGUAGGCCAGUAACUAACCAGAAGGCACGUAGAGUACAACAGUGAGGAUAUGGAUGACAUA |  |  | 9.29 | 5.95
6 | UGAUGACCUGUACCUAGUUGGUGACAUGAGGAUCACCCAUGUCAGGAUAUCGGGUUUGAAAACAACGAGAAGGGACAACGGGCG | 12.6 | 13 |  | 
7 | UGCAUCUGAGGAUAUCACAUGUGGAACAUGAGGAUCACCCAUGUGAUCCACAUGCCGUUGUGAGAAGGCAGUAAAA | 314 | 193 |  | 
8 | UGCAUGUAAGGAUAUGCAUCCGCCAAAGAACCGGCGCCACAGCAGAAGGUACAUGAGGAUCACCCAUGUGUCCC | 15.1 | 29.1 |  | 
9 | UGCCGUAGAGGAUAUACAUAGAAAUAGAUUCAUGUAAAACUACAUGAGGAUCACCCAUGUAGAAGGCUAUGGCU | 21.6 | 137 |  | 
10 | UGCCUGAGUCGAGGAUAUUAUGGAUCAAUUAAUACAUGAGGAUCACCCAUGUAAUUAAUUUAACAUGAGAAGGUGACUCAGGCU |  |  | 12.2 | 10.2
11 | UGCGCUGAGGGAGGAUAUGACAUGAGGAUCACCCAUGUGAUAGGUUUCUUGUCAGAAGGCCCGCAUGUACCAAAUUAGGUUUGU | 94 | 126 |  | 
12 | UGCUAAUUGUAGAAGGGUGACAUGAGGAUCACCCAUGUUCACAUGCGAUUUACGGCGCAUGUUCCACAGGAUAUACAGUUGAGU |  |  | 342 | 60.1
13 | UGCUACGUUUCGUAGCAGCUAGGUGAGGAUAUUCAAUUUUUCACAUGAGGAUCACCCAUGUAUGUGAAGAAGGCGCCUAGAAAA |  |  | 10.2 | 4.56
14 | UGCUGGUGACAGCAUCCAUCAAAACAUGAGGAUCACCCAUGUAGAAGGCUGUACGGUUACCGUACAGAGGAUAUACAAUGAUGC | 15.4 | 29.4 |  | 
15 | UGCUGUGUCAGAGGAUAUACUACUAUAAUCCAUUGCAAAUAGCGAUGGACAUGAGGAUCACCCAUGUAGAAGGCUGUCACAGCA | 46.6 | 178 |  | 
16 | UGCUGUGUCAGAGGAUAUACUCUAAUAAUCCAUUGCAAAUAGCGAUGGACAUGAGGAUCACCCAUGUAGAAGGCUGUCACAGCA | 73.6 | 140 |  | 
17 | UGGACCGAGCUAUCGGUUGACUGGGAGGAUAUGACAUGAGGAUCACCCAUGUGGGAUCUAAAUUGUCAGAAGGCUCGAUCUGGG | 258 | 257 |  | 
18 | UGGAGGUCAGGAUAUGCAUGGCGGGACUUGCGUCGUGGCGUGCAGAAGGGACAUGAGGAUCACCCAUGUGGAGC | 64.5 | 83.7 |  | 
19 | UGGAUGUGGGUUCCACAUGAGGAUCACCCAUGUACCGAUGAGAGAAGGCGCGCUGGAUCACAGGGCGAGGAUAUCUACAUUCAA | 6.06 | 13.1 |  | 
20 | UGGGAGCGAUAGAAGGCCGGGUUUCACAUGAGGAUCACCCAUGUGCGGGCCCUCUGUUGAAGGCUGGAGGAUAUAUCGUGCGGA | 14.5 | 7.39 |  | 
21 | UGGGCGUGUGUCAGGAUAUGUGCUCUUCCUAGAGCGUAGAAGGGACAUGAGGAUCACCCAUGUCGAAUUGCCAA | 17.4 | 30.7 |  | 
22 | UGGGUAAGUGUAGGAUAUUUAUAUUAAUAGUAUGGAGAAGGACAUGAGGAUCACCCAUGUACAGGGAGUUGCCCAUUUCCUCUC | 335 | 671 |  | 
23 | UGGUACAUCGGAGGAUAUCAUGUAGAUACAUGAGGAUCACCCAUGUCGUACGAUAGUACGGAGAUUGAGAAGGCCGAUGUACCU |  |  | 30.5 | 16.6
24 | UGGUACAUGGGAGGAUAUGGGUUGAUAACAUGAGGAUCACCCAUGUUAAAUAUGCCUCUUGGCAACUAGAAGGCCCAUGUACCU |  |  | 512 | 41.8
25 | UGGUACUAGGGAGGAUAUGAGAAGAUACAUGAGGAUCACCCAUGUUUAAGAAUGCCGAGAGGCAACUAGAAGGCCCUAGUACCU |  |  | 7.85 | 5.23
26 | UGGUACUAGGGAGGAUAUGGGAAGAUACAUGAGGAUCACCCAUGUUAAAGAAUGCCGAGAGGCAACUAGAAGGCCCUAGUACCU |  |  | 293 | 16.3
27 | UGGUACUAGGGAGGAUAUGGGAAGAUACAUGAGGAUCACCCAUGUUUAAGAAUGCCGAGAGGCAACUAGAAGGCCCUAGGACCU |  |  | 434 | 18.5

Row | Sequence | apparent Kd [1] [nM] | apparent Kd [2] [nM] | apparent Kd [3] [nM] | apparent Kd [4] [nM]
28 | UGGUACUAGGGAGGAUAUGGGAAGAUACAUGAGGAUCACCCAUGUUUAAGAAUGCCGAGAGGCAACUAGAAGGCCCUAGUACCU |  |  | 1050 | 45.3
29 | UGGUACUAGGGAGGAUAUGGGAAGAUACAUGAGGAUCACCCAUGUUUAAGGAUGCCGAGAGGCAACUAGAAGGCCCUAGUACCU |  |  | 851 | 97
30 | UGGUACUAUGGAGGAUAUGGGAAGAUACAUGAGGAUCACCCAUGUUUAAGAAUGCCGAGAGGCAACUAGAAGGCCCUAGUACCU |  |  | 349 | 32.7
31 | UGGUCAUCAUCAGGAUAUUAACGUGGGCUACUUUAAGAAGGGAUAGUGGGAGAGGAUGUGAAACAUGAGGAUCACCCAUGUUGU |  |  | 15.7 | 12.3
32 | UGGUCAUGAUCAGGAUAUUAACAUGGGCUACAUUAAGAAGGGAUAGUGAGAUACGAACUGAAACAUGAGGAUCACCCAUGUGUU |  |  | 170 | 107
33 | UGGUCAUGAUCAGGAUAUUAACAUGGGCUACAUUAAGAAGGGAUAGUGAGAUACGAACUGAACGACAUGAGGAUCACCCAUGUA |  |  | 44.8 | 34.3
34 | UGGUCAUGAUCAGGAUAUUAACAUGGGCUACAUUAAGAAGGGAUAGUGAGAUGCGAACGGAACGACAUGAGGAUCACCCAUGUA |  |  | 44.6 | 35
35 | UGGUGAAGUGUAGGAUAUGGAGAUGGGUUUUGGCCAGAAGGACAUGAGGAUCACCCAUGUGGUAGAGGGUUGGUGGUGGCUCGU | 31.6 | 24.3 |  | 
36 | UGUAACCAAGGAUAUACAUGAGGAUCACCCAUGUAAUGUAGUAUAGUGUGUGUGAGGUGUAGAAGGAGGGAUGU | 76.3 | 73.6 |  | 
37 | UGUACUAUAAGGUUAAUUGUAUAUUGAGAAGGCAUACACAUGAGGAUCACCCAUGUAACAUGGAAUGAGGAUAUCAUUAUGUAC |  |  | 17.3 | 14.4
38 | UGUAUGGACAGAGGAUAUACGGAUAGGAUCUACUAUCUUCUUCAAAUAACAUGAGGAUCACCCAUGUAGAAGGCUGUCCAUACU | 16.1 | 35.1 |  | 
39 | UGUAUGGACAGAGGAUAUACGUGCUAGAGAUACUAGCAAAUAAUCCUUACAUGAGGAUCACCCAUGUAGAAGGCUGUCCAUACU | 20.1 | 46.5 |  | 
40 | UGUCAGAUGGUAGGAUAUUCAUAUCGAGUGACCCUUUCAUAACAUGAGGAUCACCCAUGUCGGUGGGAGAAGGGCCGUAUGGUG | 29.8 | 30.3 |  | 
41 | UGUCAUUUACAGAAGGGUAGUUGGGUUUUACAUGAGGAUCACCCAUGUUUUACAGGAUAUGUGUUUUGUUACUAUUAAAGUUCA | 66.5 | 123 |  | 
42 | UGUCCAUAGCAGAAGGCAUGUCAAAAGACAUGAGGAUCACCCAUGUAAACAUGAGGAUAUGCUAUGGACUAAGAGCGAAAGCUC | 8.57 | 5.66 |  | 
43 | UGUCGGAGCAGAGGAUAUUACAUGAGGAUCACCCAUGUAUGAACCAAUAGCUGAAAACAGCAAUGUAAGAAGGCUGCUCCGACA | 11.5 | 176 |  | 
44 | UGUCGGAGCAGAGGAUAUUACAUGAGGAUCACCCAUGUAUGAACCAAUAGCUGGAAACAGCAAUGUAAGAAGGCUGCUCGGACA | 12.6 | 187 |  | 
45 | UGUCGGAGCAGAGGAUAUUACAUGAGGAUCACCCAUGUAUGAACCAAUAGCUGGUAACAGCAAUGUAAGAAGGCUGCUCCGACA | 14.1 | 176 |  | 
46 | UGUGCGUAUGUGAGGAUAUGCUGGUCCUUGGAUCGGCAGAAGGCACAUGAGGAUCACCCAUGUGGUGUCGUACU | 483 | 26.6 |  | 
47 | UGUGCGUAUGUGAGGAUAUGCUGGUCCUUGGAUCGGCAGAAGGCACAUGAGGAUCACCCAUGUGGUGUCGUUCC | 144 | 57.8 |  | 
48 | UGUGCGUUGAUCUUCGAUCGGAGUACAUGAGGAUCACCCAUGUAGGAUAUUCAAAGACGCAGAUAGAAGAAGGACAUCGGUUUA | 11.9 | 11.1 |  | 
49 | UGUGCGUUGAUCUUCGAUCGGUGUACAUGAGGAUCACCCAUGUAGGAUAUUCAAAGACGCAGAUAGGAGAAGGACAUUGGUUUU | 16.8 | 20 |  | 
50 | UGUGGCGGUCAGAAGGCAACGUUGACAUGAGGAUCACCCAUGUUACCCUUGAGGAUAUGGCGGGCCUCACGUCGGUGGUAAUGA |  |  | 93.8 | 23.3
51 | UGUGUGAGACAGGAUAUGCUGGUUGUGUGGCGGGUAGAAGGGUCUACAUGAGGAUCACCCAUGUGGCCGGUUGG | 22 | 22.8 |  | 
52 | UGUGUUAUCGGAGGAUAUCGAUAUCAAACAUGAGGAUCACCCAUGUUGAGGAUCACCCAUGUCCACGAGAAGGCCGGCGUAGUG |  |  | 18.1 | 18.3
53 | UGUUAAUUGUAGAAGGGUGACAUGAGGAUCACCCAUGUUCACAUGCGAUUUACGGCGCAUGUUCCACAGGAUAUACAGUUGAGU |  |  | 556 | 97.8
54 | UGUUCUAUGUAGAAGGCCCAUAUCUGUACUUAGGGAGGAUAUACAUGAGGAUCACCCAUGUGUAGAGCUGGUGGACUGGACAGC | 20.9 | 32.5 |  | 

— the EternaBench riboswitch data
